Reference: PMC4830347 (Journal of the American Chemical Society, 2016)

Assays:
HeLa cells = assay: MTT cell viability assay, HeLa cells; assay type: cell-based
In short: (§1)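 HeLa or Saos-2 cells seeded at 1 × 10^4 cells/well and incubated 48 h with test compound in culture medium (200, 300, 400 μM) before MTT read-out; IC50 after 48 h. Inhibitor experiments used test compound at 500 μM for 48 h with or without l-Phe (3 mM) or levamisole (1 mM). Separately, exogenous ALP (5 U/mL) was added together with test compound.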

Saos-2 cells = assay: MTT cell viability assay, Saos-2 cells; assay type: cell-based; conditions: Saos-2, six precursors 500 μM, 48 h
In short: as §1

Structure (SMILES) | cell compatibility (HeLa cells; 3 mM, cell culture) | rescue of precursor-treated cells by PLAP inhibitor (Saos-2 cells; L-Phe 3 mM) | rescue of precursor-treated cells by TNAP inhibitor (HeLa cells; HeLa, six precursors 500 μM, inhibitor 1 mM, 48 h) | rescue of precursor-treated cells by TNAP inhibitor (Saos-2 cells; inhibitor 1 mM)
N[C@@H](Cc1ccccc1)C(=O)O [L-Phe, L-phenylalanine] | cell compatible | hardly rescue the Saos-2 cells at all |  | 
c1ccc(C2CN3CCSC3=N2)cc1 (single isomer, unassigned; (-)) [(−)-tetramisole] |  |  | hardly rescues HeLa cells | significantly increases the cell viability
